Compound activity (PubChem)
An excerpt weighted towards active compounds, which were near 2.2% of everything screened.
NR2E3 ag-1 – NR2E3 (human) agonism. GST-NR2E3/biotin-RetCOR TR-FRET, 1536-well. 320,000 tested, 0.12% active. inhibition of corepressor binding, % at 4.78 µM. AID 2300;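 active means percent inhibition above the cutoff of mean plus 3 SD of all tested compounds, set per screening campaign, cut at about 20% in these data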
Target sequence (Q9Y5X4 whole entry, looked up): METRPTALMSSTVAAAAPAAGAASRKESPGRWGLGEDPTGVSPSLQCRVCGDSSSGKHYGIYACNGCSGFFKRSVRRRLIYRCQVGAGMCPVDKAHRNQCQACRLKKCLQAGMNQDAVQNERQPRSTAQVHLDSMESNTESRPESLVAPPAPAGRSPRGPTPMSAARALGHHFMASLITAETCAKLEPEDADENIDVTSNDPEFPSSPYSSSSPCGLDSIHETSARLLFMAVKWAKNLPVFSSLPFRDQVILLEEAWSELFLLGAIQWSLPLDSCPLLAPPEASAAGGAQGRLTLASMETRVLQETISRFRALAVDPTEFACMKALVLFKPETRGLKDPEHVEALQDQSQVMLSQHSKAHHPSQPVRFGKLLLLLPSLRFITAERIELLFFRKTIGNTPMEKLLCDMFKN
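Material – GST-tagged NR2E3 plus biotinylated RetCOR corepressor · Quantity – NR2E3 fusion 1.35 nM · Times – 5 h incubation at 4 °C · Medium – pH 7.5 Tris-based buffer · Technique – TR-FRET, Eu(K)-anti-GST donor, streptavidin-D2 acceptor, ex 340, em 617/671 nm · Benchmarks – high control biotin, low control 0.6% DMSO · Format – 1536-well plates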
Jurkat NFkB inh – inhibitors of the PMA/ionomycin-induced NF-kB reporter in Jurkat cells | PMA/ionomycin-induced NF-kB luciferase reporter, luminescence | inhibition, % at 4 µM | 330,000 tested, 0.53% active; in the data active means inhibition above about 50%
697 NFkB inh – lowers PMA/ionomycin-induced NF-kB signal in 697 B cells; 697 B-cell NF-kB luciferase reporter, 16 h; inhibition, % at 4 µM; 330,000 tested, 0.33% active; in the data active means inhibition above about 35%
miR-122 sensor – inhibitors of miR-122 in Huh7 cells; AID 602342; 340,000 tested, 0.3% active; Huh7 miR-122 Renilla luciferase sensor, 48 h; neutral wells = 0, positive control = 100; activation (reporter increase), % at 12.5 µM;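 active means mean replicate activation score at least 90 and every replicate individually at or above 90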;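 further: higher luciferase means less miR-122 activity so hits act as miR-122 inhibitors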
NR2E3 ag-2 – agonists of human NR2E3 nuclear receptor; 360,000 tested, 0.35% active; inhibition of corepressor binding, % at 3.98 µM; CHO-S Gal4-NCOR/VP16-NR2E3 two-hybrid, luciferase; Q9Y5X4;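 active means inhibition above the mean of all tested compounds plus 3 SD, cut at about 70% in these data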;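 further: higher means lower luciferase signal from less NR2E3 corepressor binding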
FGF22 binding-1 – FGF22 (human) thermal shift binding. Q9HCT0. recombinant FGF22 thermal shift, SYPRO orange fluorescence; percent of sucrose octasulfate shift, DMSO zero. activity (Tm shift, normalised), % at 9.99 µM. 340,000 tested, 1.5% active. AID 651658;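 active means mean Tm shift, scaled 0 neutral to 100 positive control, at about 1.3% or above, every replicate too, limit read from the data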
Target sequence (Q9HCT0 whole entry, looked up): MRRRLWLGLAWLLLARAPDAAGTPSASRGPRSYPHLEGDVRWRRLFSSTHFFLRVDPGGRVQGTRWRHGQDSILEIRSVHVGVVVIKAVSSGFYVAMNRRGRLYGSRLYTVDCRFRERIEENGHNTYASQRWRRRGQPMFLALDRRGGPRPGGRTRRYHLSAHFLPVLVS
FGF22 binding-2 – FGF22 (human) binding in thermal shift. shares compounds with FGF22 binding-1. recombinant FGF22 thermal shift, SYPRO orange fluorescence. thermal shift activity, °C (ΔTm) at 38 µM. 1,000 tested, 2% active;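 active means fitted rise in melting shift crosses a set limit at or below the top valid dose tested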
FGF22 TSA – binders of human FGF22 by thermal shift. shares compounds with FGF22 binding-1. Thermal shift assay, SYPRO orange, melting temperature shift. Tm shift (activity), % at 38 µM. 50 tested, under 10 active. AID 743017;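 active means compounds whose fitted dose curve of melting temperature shift rises past a set threshold within the tested doses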
SYPRO no-protein – compound-only SYPRO artifact for FGF22 binders | AC50, µM (doses to about 38 µM) | AID 743019 | compound-only SYPRO orange thermal shift counter-screen, no protein | 1,000 tested, 2% active | shares compounds with FGF22 binding-1;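 active means rising signal whose fitted curve reaches the 0.54 level within the top valid dose, showing a melting point, actives reach about 13 µM in these data; inactive means the rest, including activity in the opposite direction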; further: value is where the raw curve crosses a fixed level and not half-maximal
A number is an active result; . = inactive; / = no result given.

SMILES	NR2E3 ag-1	Jurkat NFkB inh	697 NFkB inh	miR-122 sensor	NR2E3 ag-2	FGF22 binding-1	FGF22 binding-2	SYPRO no-protein	others
C[C@@H]1CN([C@@H](C)CO)C(=O)c2cc(C#Cc3cccc(F)c3)cnc2O[C@@H]1CN(C)C(=O)C1CCOCC1	/	/	/	.	/	/	/	/
CC(=O)Nc1ccc(NC(=O)Nc2ccccc2)cc1	.	.	.	.	.	1.8	.	.	FGF22 TSA=.
O=C(O)/C=C/c1cccc(NC(=O)Nc2ccc([N+](=O)[O-])cc2)c1	.	.	.	.	.	1.6	.	.
O=C(Nc1nnc(C(F)(F)F)s1)c1ccc(Br)s1	.	.	.	.	.	2.0	.	.
Cc1cccc(NC(=O)Nc2ccc(S(N)(=O)=O)cc2)c1	.	.	.	.	.	1.7	.	10.9µM
COc1ccc2c3c(n(C)c2c1)[C@H](CO)N(Cc1cccnc1)CC31CN(Cc2cccnc2)C1	/	/	/	/	/	.	/	/
O=C(COC(=O)CCCOc1ccc(Cl)cc1Cl)NCc1ccccc1	.	.	.	.	.	32.0	.	.
O=C(C[C@@H]1CC[C@@H]2[C@H](COC[C@H](O)CN2Cc2ccncc2)O1)NCc1ccncc1	/	/	/	.	/	.	/	/
COc1cc(C(=O)OC(C)C(=O)Nc2ccc3c(c2)OCO3)ccc1OCc1c(C)noc1C (centres undefined)	.	.	.	.	.	/	/	/
COc1ccc2nc(NC(=O)CCc3cc(OC)c(OC)c(OC)c3)sc2c1	.	.	.	/	.	1.9	.	.
CO[C@H]1CN(C)C(=O)c2ccc(NS(=O)(=O)c3ccc(Cl)cc3)cc2OC[C@@H](C)N(C(=O)NC(C)C)C[C@H]1C	/	/	/	.	/	36.4	.	.
CCOC(=O)c1ccc(S(=O)(=O)Nc2cc(C(=O)O)ccc2Cl)cc1	.	.	.	/	.	2.2	.	.
Nc1ccc(C(=O)Nc2ccc(OC(F)(F)C(F)F)c(NC(=O)c3ccc(N)cc3)c2)cc1	.	.	.	.	.	1.7	.	.
COc1cccc(N/C=C/C(=O)c2ccc(Cl)cc2)c1	.	/	/	.	.	.	/	/
CCOC(=O)c1cc(C#N)c(N2CCN(C(=O)c3ccccc3)CC2)nc1C(F)(F)F	.	.	.	/	.	.	/	/
CC(C)NC(=O)N1CCCCN2[C@H](CO)[C@H](c3ccc(C#Cc4ccccc4)cc3)[C@H]2C1	/	/	/	.	/	.	/	/
C[C@@H]1CCCCO[C@@H](CN(C)Cc2ccncc2)[C@@H](C)CN([C@H](C)CO)C(=O)c2cc(NS(C)(=O)=O)ccc2O1	/	/	/	.	/	/	/	/
O=C(NNC(=O)c1ccccc1O)c1ccc(NS(=O)(=O)c2ccc(F)c(F)c2)cc1	.	.	.	/	.	1.8	.	.
COc1ccccc1C=CC(=O)C=Cc1ccccc1OC	/	/	/	/	.	.	/	/
Cc1ccc(NC(=O)c2ccc(Cl)c(S(=O)(=O)NCC3CCCO3)c2)c(O)c1 (centres undefined)	.	.	.	.	.	30.0	.	.
C=C(c1ccc2nc(NC(=O)OC)[nH]c2c1)c1cccs1	/	/	/	.	.	.	/	/
O=C(Nc1ccc(F)cc1)N1[C@@H]2CNc3ccccc3[C@@H]2[C@@H]1CO	/	/	/	.	/	.	/	/
COc1ccc(Nc2nc3ccc(OC)cc3s2)cc1	.	.	.	/	.	1.5	.	.	FGF22 TSA=.
CN(C)CCCNC(=O)C[C@H]1CC[C@@H](NS(=O)(=O)c2ccc(F)cc2)[C@H](CO)O1	/	/	/	/	/	.	/	/
Cc1csc2c(N3CCC(C(=O)O)CC3)ncnc12	.	.	.	/	.	.	/	/
SMILES	NR2E3 ag-1	Jurkat NFkB inh	697 NFkB inh	miR-122 sensor	NR2E3 ag-2	FGF22 binding-1	FGF22 binding-2	SYPRO no-protein	others
CC(C)C#Cc1cnc2c(c1)C(=O)N([C@@H](C)CO)C[C@H](C)[C@H](CN(C)C(=O)c1cnccn1)O2	/	/	/	.	/	1.3	.	.
C[C@@H]1CCCCO[C@@H](CN(C)C(=O)Nc2ccc(F)cc2)[C@H](C)CN([C@@H](C)CO)C(=O)c2cc(NC(=O)CCC(F)(F)F)ccc2O1	/	/	/	.	/	.	/	/
COc1cc(SC)ccc1C(=O)Nc1ccon1	.	.	.	.	.	/	/	/
CC(C)COC(=O)NCCCOC(=O)Nc1ccccc1	.	.	.	.	.	/	/	/
CO[C@@H]1CN(C)C(=O)c2cc(NC(=O)C3CCCC3)ccc2OC[C@H](C)N(CCC(F)(F)F)C[C@H]1C	/	/	/	.	/	9.3	.	.
C[C@H](CO)N1C[C@H](C)[C@H](CN(C)C(=O)Nc2ccc(C(F)(F)F)cc2)Oc2ccc(NS(=O)(=O)c3ccc(F)cc3)cc2CC1=O	/	/	/	.	/	.	/	/
CCN1C/C(=C/c2sccc2C)c2nc3ccccc3c(C(=O)O)c2C1	.	.	.	.	.	.	/	/
CCOC(=O)[C@]12CCCC=C1N(Cc1ccccc1)C(=O)[C@H](CC(=O)NCC1CCCCC1)C2	/	/	/	/	/	2.2	.	.
O=C(C1CCOCC1)N1CC2(C1)[C@@H](c1ccccc1)[C@@H](CO)N2Cc1ccccc1F	/	/	/	/	/	1.5	.	.
CCN1C/C(=C/c2cccs2)c2nc3ccccc3c(C(=O)O)c2C1	.	.	.	.	.	1.8	.	.	FGF22 TSA=.
Cc1noc(C)c1NC(=O)Nc1ccc2c(c1)C(=O)N(C)[C@H]1CC[C@H](CC(=O)N[C@@H]3CCN(Cc4ccccc4)C3)O[C@@H]1CO2	/	/	/	.	/	1.8	.	.
COCCN1CCN(Cc2nc(Cc3ccc(OC)c(OC)c3)no2)CC1	.	.	.	.	.	8.0	.	.
CCNC(=O)Nc1ccc2c(c1)C(=O)N(C)[C@H]1CC[C@H](CC(=O)NCc3ccc(F)cc3)O[C@H]1CO2	/	/	/	.	/	28.2	.	.
CO[C@H]1CN(C)C(=O)c2cc(NC(=O)c3cccc(F)c3)ccc2OC[C@H](C)NC[C@@H]1C	/	/	/	.	/	2.0	.	.
O=C(N[C@@H]1C=C[C@H](CC(=O)N2CCc3ccccc3C2)O[C@H]1CO)C1CCC1	/	/	/	/	/	.	/	/
CC1=C(C(=O)N(C)C)CC(CC(=O)NCc2ccco2)C(=O)N1Cc1ccccc1 (centres undefined)	/	/	/	.	.	.	/	/
O=C(COc1ccc(S(=O)(=O)Nc2ccccc2)cc1)NCc1ccncc1	.	.	.	.	.	14	.	.
CN1C(=O)c2cc(NC(=O)c3ccc(F)c(F)c3)ccc2OC[C@H]2O[C@H](CC(=O)O)CC[C@H]21	/	/	/	.	/	.	/	/
CC(NC(=S)NC(=O)c1ccccc1Br)c1ccccc1 (centres undefined)	.	.	.	.	.	.	/	/
Cc1ccc(SCC(=O)NNC(=O)c2ccccc2)cc1C	.	.	.	.	.	.	/	/
O=C(NCCCO)C(=O)Nc1ccc2c(c1)N(S(=O)(=O)c1cccs1)CCC2	.	.	.	.	.	.	/	/
